From PMC4377293 (The Biochemical journal, 2015)
Where “and” joins values, the source holds several entries; their conditions need not be identical. Equal entries are not always repeated.

What was measured:
[1] = target: T1, human PRODH2 157–515 (HYPDH) (Homo sapiens, UniProt Q9UF12); assay: Inhibition studies, standard o-AB assay; assay type: biochemical; conditions: 600 mM Hyp; for inhibition of HYPDH activity: up to 5 mM; for IC50: 5 min preincubation, compound up to 5 mM
T1 sequence (Q9UF12 81-439 limits assumed): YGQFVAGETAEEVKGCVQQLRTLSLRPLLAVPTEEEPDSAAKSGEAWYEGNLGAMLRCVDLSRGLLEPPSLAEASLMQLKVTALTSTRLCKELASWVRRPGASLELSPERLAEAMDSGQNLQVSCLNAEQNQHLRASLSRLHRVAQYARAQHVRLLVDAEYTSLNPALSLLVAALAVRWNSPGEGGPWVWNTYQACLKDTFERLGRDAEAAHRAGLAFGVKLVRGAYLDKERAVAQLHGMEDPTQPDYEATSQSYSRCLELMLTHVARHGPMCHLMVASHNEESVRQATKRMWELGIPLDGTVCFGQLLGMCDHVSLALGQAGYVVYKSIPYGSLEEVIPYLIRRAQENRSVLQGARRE
Outline: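 Purified PRODH2 157–515 at 200 nM in 50 mM HEPES pH 7.5 with 4 mM o-AB and 200 μM CoQ1 as electron acceptor, 25°C. Test compound (up to 5 mM) was preincubated with enzyme for 5 min, then 600 mM Hyp was added. Product–o-AB adduct was followed at 443 nm. Percent activity versus concentration was fit assuming single-site binding to give IC50. Stocks were aqueous, except one in DMSO (3% final).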

[2] = target: T2, human PRODH2 157–515 (Homo sapiens, UniProt Q9UF12); assay: Steady-state kinetic analysis with the o-AB assay; assay type: biochemical; conditions: for reaction as substrate: tested at 500 mM
T2 sequence (Q9UF12 81-439 limits assumed): T1 sequence (Q9UF12 81-439 limits assumed)

[3] = target: T2, human PRODH2 157–515; assay: Steady-state kinetics with ubiquinone analogues as electron acceptors; assay type: biochemical; conditions: for ability to support Hyp turnover as electron acceptor: Triton X-100 included with CoQ4
[4] = target: T2, human PRODH2 157–515; assay: Anaerobic titration with Hyp; assay type: binding; conditions: Kd from anaerobic titration versus Km from o-AB assay
[5] = target: T2, human PRODH2 157–515; assay: Sulfite reactivity; assay type: binding
Outline: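 The flavin spectrum was recorded until absorbance stabilised, and ΔA455 was fit hyperbolically for Kd. For adduct reversibility, a proline-analogue inhibitor (1–5 mM final) was added and incubated for 30 min before the spectrum was re-acquired.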

[6] = target: Helicobacter hepaticus PutA; conditions: read-out: Kd for sulfite binding; ref [34], [45]; cited from earlier work
[7] = system: PRODH homologue of Saccharomyces cerevisiae; conditions: ref [43], [45]; cited from earlier work
[8] = system: E. coli PutA; conditions: ref [43], [45]; cited from earlier work
[9] = target: human PRODH1; conditions: read-out: Kd for sulfite binding; ref [34], [45]; cited from earlier work

For `O=C(O)[C@H]1C[C@@H](O)CN1` (relative stereo) [cis-4-OH-D-proline], the “inhibition of HYPDH activity” value [1] was “did not cause inhibition” and the reaction as substrate ([2]; 200 μM CoQ1) was “does not react”.
Work on `O=C(O)c1cc(O)[nH]n1` [5-OH-1H-pyrazole-3-COOH] yielded an IC50 [1] of 2900 ± 100 µM.
`O=C(O)[C@@H]1CC[C@@H](O)C1` [(1R, 3R) 3-OH-cyclopentane carboxylic acid] showed an IC50 [1] of 2100 ± 100 µM.
In the case of `O=C(O)[C@H]1CC[C@@H](O)C1` [(1S, 3R) 3-OH-cyclopentane carboxylic acid], the “inhibition of HYPDH activity” value [1] is reported as “did not cause inhibition” and the “inhibition of HYPDH activity” value ([1]; listed as (1S, 3R) 3-OH-cyclopentane-COOH) is reported as “did not inhibit”.
In the case of `COC1=C(OC)C(=O)C(CC=C(C)C)=C(C)C1=O` [CoQ1, Coenzyme Q1], the kcat ([3]; 0–400 μM ubiquinone analogue, 600 mM Hyp, 50 mM HEPES pH 7.5) is reported as 0.19 ± 0.01 s⁻¹, the Km ([3]; 0–400 μM ubiquinone analogue, 600 mM Hyp, 50 mM HEPES pH 7.5, 4 mM o-AB, 200 nM PRODH2 157–515) is reported as 124 ± 19 µM and the “ability to support Hyp turnover as electron acceptor” value (“ability to support Hyp turnover” for short) ([3]; 600 mM Hyp) is reported as “support Hyp turnover”.
With `COC1=C(OC)C(=O)C(C/C=C(\C)CCC=C(C)C)=C(C)C1=O` [CoQ2] the “ability to support Hyp turnover” value ([3]; 600 mM Hyp) was “inability to use”.
With `COC1=C(OC)C(=O)C(C/C=C(\C)CC/C=C(\C)CC/C=C(\C)CCC=C(C)C)=C(C)C1=O` [CoQ4] the “ability to support Hyp turnover” value ([3]; 600 mM Hyp) was “inability to use”.
With `CC1=C(C)C(=O)C(C)=C(C)C1=O` [Duroquinone] the “ability to support Hyp turnover” value ([3]; 600 mM Hyp) was “support Hyp turnover”.
In the case of `O=C(O)[C@@H]1C[C@@H](O)CN1` [Hyp, trans-4-hydroxy-L-proline], the “fold lower Kd than Km” value [4] is reported as ~ 1600 fold and 1600 fold, the “fold difference in kcat/Km (specificity constant), Hyp over Pro” value ([2]; 200 μM CoQ1) is reported as 12 fold and ~ 12 fold and the “fold lower kcat with O2 than with CoQ1 as electron acceptor” value ([2]; air saturated buffer versus 200 μM CoQ1) is reported as ~ 100 fold.
For `CC1=CC(=O)c2ccccc2C1=O` [Menadione], the Ki [3] was 306 ± 34 µM and the “ability to support Hyp turnover” value ([3]; 600 mM Hyp) was “support Hyp turnover”.
For `O=C(O)[C@@H]1CCCN1` [Pro, L-proline], the “saturation of PRODH2 by substrate” value ([2]; up to 750 mM Pro, 200 μM CoQ1) was “unable to saturate”.
With `O=C(O)C1CCCO1` (stereo not shown) [THFA, tetrahydrofuroic acid] the IC50 [1] was 1500 ± 100 µM and the “reversal of the sulfite adduct (flavin spectrum)” value ([5]; 1–5 mM THFA added, 30 min incubation) was “returned the flavin spectrum to the oxidized state”.
In the case of `O=S([O-])[O-].[Na+].[Na+]` [sulfite, sodium sulfite], the Kd [6] is given as 400 µM, the sulfite binding [7] is given as “do not bind” and the “time for the spectrum to reach equilibrium (adduct formation)” value ([5]; aerobic, 25 °C) is given as ~ 6 h. The Kd ([5]; read-out: Kd for sulfite binding, 50 μM PRODH2 157–515, 50 mM potassium phosphate pH 7.6, 25 °C, 6 h equilibration) was 64 ± 7.7 µM, the sulfite binding [8] was “do not bind” and the Kd [9] was 10400 µM.
In the case of `O=C(O)C1CC(O)CN1` [trans-4-OH-D-proline], the “inhibition of HYPDH activity” value [1] is reported as “did not cause inhibition” and the reaction as substrate ([2]; 200 μM CoQ1) is reported as “does not react”.
